This note sets out measurements from ChEMBL document CHEMBL1129597, “2-[2'-(Dimethylamino)ethyl]-1,2-dihydro- 3H-dibenz[de,h]isoquinoline-1,3-diones with substituents at positions 4, 8, 9, 10, and 11. Synthesis, antitumor activity, and quantitative structure-activity relationships” (J Med Chem, 1996).

Assay [1] deals with UACC-375. The experiment in a line: Antitumor activity against human melanoma UACC375 cell line. The format is functional, cell-based. In short, it runs like this: (§1)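 Cultured human tumor cells (melanoma UACC375, ovarian OVCAR3) under continuous drug exposure. Growth was read by sulforhodamine or MTT assay. Five concentrations per analogue, six determinations per concentration. IC50 values were derived from these.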

For assay [2], the system named is L1210. The experiment in a line: Antitumor activity against murine leukemia L1210 cell line. The format is functional, cell-based. The note with it: Mus musculus. The method, boiled down:
(§2)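 Murine L1210 leukemia cells, sensitive or MDR subline, in culture. Continuous drug exposure during MTT assay. Five concentrations per analogue, six determinations per concentration. The IC50 was derived.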

In assay [3] the test system is WiDr. The experiment in a line: Activity against human colon carcinoma multi drug resistant (MDR)-WiDr cell line. The format is functional, cell-based.
Assay [4] deals with OVCAR-3. As to the kind of experiment: Antitumor activity against human ovarian OVCAR-3 cell lines. The format is functional, cell-based. The method, boiled down: as §1
Assay [5] deals with MCF7. As to the kind of experiment: Antitumor activity against human mammary carcinoma sensitive […] breast cell line. The format is functional, cell-based.
Assay [6] in a line: The quotient of the IC50 in the myocytes divided by the mean IC50 in the three cell lines. The format is functional. The method, boiled down: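 Calculated index: the myocyte IC50 divided by the mean IC50 across three tumor lines (sensitive L1210, melanoma UACC375, ovarian OVCAR3).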
In assay [7] the test system is MCF7. As to the kind of experiment: Antitumor activity against human mammary carcinoma doxorubicin-resistant […] breast cell line. The format is functional, cell-based.
For assay [8], the system named is WiDr. As to the kind of experiment: Activity against human colon carcinoma sensitive WiDr cell line. The format is functional, cell-based.
Assay [9] has as its system L1210. As to the kind of experiment: Antitumor activity against sensitive L1210 murine leukemia cell lines. The format is functional, cell-based. The following applies: Mus musculus. The method, boiled down:
as §2

The species named for assay [10] is Rattus norvegicus. The experiment in a line: Cardiotoxicity measured by the ATP/protein ratio compared with untreated controls using neonatal rat heart myocyte assay. The format is functional. On the set-up: Cardiotoxicity: unit not given here. The method, boiled down:
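Neonatal rat heart myocytes exposed to drug for 1 h. The ATP/protein ratio was measured versus untreated control myocytes. IC50 is the concentration reducing this ratio to 50% of control.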

Assay [11] has as its system A549. The experiment in a line: Activity against A549 cancer cell line. The format is functional, cell-based. The note with it: Homo sapiens.
Assay [12] has as its system MCF7. The experiment in a line: Antitumor activity against human mammary carcinoma mitoxantrone-resistant […] breast cell line. The format is functional, cell-based.

pIC50: −log10 of the molar value.

The term pIC50 denotes −log10 of the IC50, conventionally taken in molar units. `COc1ccc2c3c4c(cccc4cc2c1)C(=O)N(CCN(C)C)C3=O`: the negative-log IC50 (pIC50) in [1] was 6.79; in assay [2] it was 7.27; in [3], 6.89; in assay [4], 6.27; in [5], 7.14; in [7] it was 6.92. The pIC50 in assay [8] is 7.19; in assay [9], 7.27; in [11], 7.57; in assay [12] it was 7.02. In assay [6], the Toxicity ratio is listed as <10.3. For the same compound, in assay [10], the Cardiotoxicity was < 2600.

For `CN(C)CCN1C(=O)c2cccc3cc4cc(Cl)ccc4c(c23)C1=O`, the pIC50 in assay [1] was 7.05; in [2], 8.11; in [3], 6.85; in assay [4], 6.64; in assay [5], 7.31; in [7], 7.15. For the same compound, the negative logarithm of the IC50 (pIC50) in [8] was 7.00; in assay [9] it was 8.11; in assay [10], 5.81; in assay [11], 8.00; in assay [12], 7.17. For the same compound, the Toxicity ratio in assay [6] is listed as 14.

In the case of `CN(C)CCN1C(=O)c2cccc3cc4c(O)cccc4c(c23)C1=O`, the pIC50 in assay [1] is 6.57; in assay [2], 7.17; in assay [3], 6.05; in assay [4] it was 6.67; in assay [5], 7.08; in assay [7], 6.64. The pIC50 was 6.89 in assay [8]; 6.97 in [9]; 5.53 in assay [10]; 7.22 in assay [11]; 6.92 in assay [12]. Besides, in assay [6], the Toxicity ratio is 15.

On to `Cc1ccc2cc3cccc4c3c(c2c1)C(=O)N(CCN(C)C)C4=O`, for which the pIC50 was 7.09 in assay [1]; 7.27 in [2]; 6.92 in assay [3]; 7.17 in assay [4]; 6.96 in [5]; 6.85 in [7]. The negative-log IC50 (pIC50) in assay [8] is 6.92; in assay [9] it was 7.39; in assay [10] it was 6.00; in assay [11] it was 7.85; in [12], 7.05. For the same compound, the Toxicity ratio in assay [6] was 16.

Turning to `COc1cccc2c3c4c(cccc4cc12)C(=O)N(CCN(C)C)C3=O`, the pIC50 in assay [1] is 7.28; in assay [2], 7.74; in [3], 7.52; in [4], 7.28; in assay [5], 6.92; in assay [7], 7.17. Besides, the pIC50 in [8] was 8.05; in assay [9], 7.89; in assay [10], 6.09; in assay [11], 8.32; in [12], 8.27. Moreover, the Toxicity ratio in assay [6] amounted to 21.

Consider `CN(C)CCN1C(=O)c2cccc3cc4ccc(F)cc4c(c23)C1=O`, for which the pIC50 in assay [1] is 7.80; in assay [3], 7.89; in assay [4] it was 8.17; in assay [5] it was 7.82; in assay [7], 7.60; in assay [8], 7.77. Besides, the pIC50 is 8.09 in assay [9], 6.34 in assay [10], 8.32 in assay [11] and 7.92 in [12]. Further, the Toxicity ratio in [6] came out at 45.6.

With `CN(C)CCN1C(=O)c2cccc3cc4ccc([N+](=O)[O-])cc4c(c23)C1=O`, the negative logarithm of the IC50 (pIC50) in assay [1] is 7.74; in assay [2], 7.60; in assay [3], 7.13; in [4] it was 7.64; in [5] it was 7.89; in [7], 8.06. Further, the pIC50 in [8] is 8.02; in assay [9], 7.60; in assay [10] it was 6.10; in assay [11], 8.60; in [12], 7.85. The Toxicity ratio in [6] was found to be 36.

On to `CN(C)CCN1C(=O)c2cccc3cc4ccc(O)cc4c(c23)C1=O`, for which the pIC50 in assay [1] is 5.92; in assay [2], 6.27; in [3], 6.62; in assay [4], 5.67; in [5] it was 8.24; in [7], 7.46. Besides, the negative-log IC50 (pIC50) in assay [8] was 7.77; in [9], 6.72; in assay [10] it was < 4.57; in [11], 8.77; in assay [12], 7.77. For the same compound, the Toxicity ratio in assay [6] is recorded as >23.

As to `CN(C)CCNc1ccc2cc3ccccc3c3c2c1C(=O)N(CCN(C)C)C3=O`, the pIC50 in [1] is 6.41; in assay [2], 6.61; in assay [3] it was 6.17; in assay [4] it was 6.15; in [5] it was 6.72; in assay [7] it was 6.28. Moreover, the negative-log IC50 (pIC50) in [8] is 6.40; in [9], 6.68; in [10], 6.13; in assay [11] it was 7.11; in assay [12] it was 6.64. In addition, the Toxicity ratio in assay [6] is reported as 1.7.

With `CNCCN1C(=O)c2cccc3cc4ccc(Cl)cc4c(c23)C1=O`, the pIC50 in assay [1] is 7.36; in [2], 7.84; in assay [3], 7.19; in [4] it was 6.99; in [5], 7.31; in assay [7], 7.30. For the same compound, the pIC50 in assay [8] is 7.29; in assay [9] it was 8.24; in [10], 5.84; in [11] it was 7.51; in [12] it was 7.38. Besides, the Toxicity ratio in assay [6] is on record as 28.

As for `CN(C)CCN1C(=O)c2cccc3cc4ccc(C#N)cc4c(c23)C1=O`, the pIC50 is 8.00 in assay [1]; 7.89 in assay [2]; 7.80 in assay [3]; 7.92 in assay [4]; 7.89 in [5]; 7.70 in assay [7]. Moreover, the pIC50 in [8] is 7.96; in assay [9], 7.82; in assay [10], 6.98; in assay [11] it was 8.66; in assay [12] it was 7.92. In assay [6], the Toxicity ratio was 9.

As to `COc1ccc2cc3cccc4c3c(c2c1)C(=O)N(CCN(C)C)C4=O`, the negative-log IC50 (pIC50) is 7.28 in assay [1]; 7.28 in assay [2]; 7.21 in assay [3]; 7.11 in assay [4]; 7.42 in assay [5]; 7.28 in [7]. The negative-log IC50 (pIC50) in assay [8] was 7.40; in assay [9], 7.68; in assay [10], 5.04; in [11] it was 7.51; in [12], 7.39. The Toxicity ratio in assay [6] is reported as 182.

Take `CN(C)CCN1C(=O)c2cccc3cc4ccc(-c5ccccc5)cc4c(c23)C1=O`: the pIC50 in assay [1] was 5.73; in assay [2] it was 6.89; in assay [3], 6.49; in [4], 6.46; in [5], 7.15; in [7], 6.72. The negative-log IC50 (pIC50) is 6.74 in assay [8], 7.15 in [9], 6.92 in assay [11] and 7.48 in assay [12].

Regarding `CN(C)CCN1C(=O)c2cccc3cc4ccc(Cl)cc4c(c23)C1=O`, the pIC50 is 7.19 in assay [1]; 8.11 in assay [2]; 7.07 in assay [3]; 7.19 in assay [4]; 7.24 in [5]; 8.10 in assay [7]. The pIC50 in [8] was 7.77; in assay [9], 8.29; in [10] it was 6.11; in [11], 8.09; in [12] it was 7.32. Also, the Toxicity ratio in assay [6] was 18.

Regarding `CN(C)CCN1C(=O)c2cccc3cc4ccc(I)cc4c(c23)C1=O`, the negative-log IC50 (pIC50) is 6.20 in [1]; 7.28 in [2]; 6.89 in assay [3]; 6.75 in assay [4]; 7.38 in assay [5]; 7.23 in [7]. The pIC50 in [8] was 7.40; in assay [9], 6.51; in assay [10], 5.32; in assay [11], 7.51; in [12], 7.31. In assay [6], the Toxicity ratio is on record as 13.

In the case of `CN(C)CCN1C(=O)c2cccc3cc4cccc(O)c4c(c23)C1=O`, the pIC50 in [1] was 6.27; in assay [2] it was 6.72; in assay [3], 6.57; in assay [4], 5.72; in assay [5] it was 7.09; in [7], 6.70. In addition, the negative logarithm of the IC50 (pIC50) in assay [8] is 7.00; in assay [9], 6.72; in assay [10], 4.81; in [11], 7.40; in assay [12] it was 7.10. The Toxicity ratio in assay [6] is listed as 18.

For the compound `CN(C)CCN1C(=O)c2cccc3cc4cccc(Cl)c4c(c23)C1=O`, the negative-log IC50 (pIC50) is 5.69 in [1]; 6.21 in [2]; 6.00 in assay [3]; 5.05 in assay [4]; 6.47 in assay [5]; 6.15 in assay [7]. For the same compound, the pIC50 was 6.41 in [8]; 5.75 in [9]; 5.08 in assay [10]; 7.21 in [11]; 6.92 in assay [12]. In addition, the Toxicity ratio in assay [6] came to 1.9.

As for `COc1ccc2cc3ccccc3c3c2c1C(=O)N(CCN(C)C)C3=O`, the negative-log IC50 (pIC50) in [1] was 6.74; in assay [2], 6.75; in [3], 6.05; in assay [4] it was 6.29; in [5] it was 6.46; in assay [7], 6.16. Further, the negative logarithm of the IC50 (pIC50) in assay [8] was 6.18; in [9] it was 7.15; in assay [11] it was 7.09; in assay [12], 6.28.
